The text below walks through data of PMC4383763 (Journal of clinical pharmacology, 2013).

Data set [1] deals with Cultured hepatocytes. To be noted: in the presence of PG; cited from earlier work.
The nature of data set [2]: Plasma propylene glycol concentration by GC-FID after APAP preparation. The format is in vivo, human. In short, it runs like this: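 Crossover in volunteers given tablet or liquid APAP formulations (liquid contains 5% v/v PG), 15 mg/kg orally after a 1 h fast, on separate visits. Blood held refrigerated ≤24 h, then plasma separated by centrifugation and stored at -80 °C. PG was measured by GC-FID, first in 0–120 min samples from three subjects, then in all 30 min samples. LOD 5.0 mg/dL.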

The conditions of data set [3]: assumed for the prediction, no reference given; cited from earlier work.
For data set [4], the system named is CYP2E1. To be noted: cited from earlier work.
In data set [5] the test system is APAP-induced liver injury in mice. As to conditions: cited from earlier work; for effect of drug vehicles on APAP-induced liver injury: mouse model.
For data set [6] the following is noted: subjects who received 2 months of cimetidine; cited from earlier work.

Structures are written as SMILES.

For the compound `CC(O)CO` (stereo not drawn) [PG, propylene glycol], in data set [1], the “susceptibility of cultured hepatocytes to APAP-induced necrosis” value is on record as “less susceptible”. Moreover, the “maximum PG concentration in plasma” value in data set [2] (30-minute samples after liquid preparation) came to 9.1 mg/dL. The “PG detected in 30-minute samples” value in data set [2] (following ingestion of the liquid preparation, limit of detection 5.0 mg/dL) is 9 out of 15. Moreover, in data set [2] (solid group, limit of detection 5.0 mg/dL), the “PG detected in samples” value is recorded as “none”. In data set [3], the “volume of distribution of PG” value is recorded as 0.58 L/kg. Besides, the “type of CYP2E1 inhibition” value in data set [4] is given as “competitive inhibitor”. Further, in data set [5] (mice pretreated with the substance), the “hepatocellular damage following a toxic APAP dose” value was “reduced hepatocellular damage”. In addition, in data set [5], the “effect of drug vehicles on APAP-induced liver injury” value (from here on “effect of drug vehicles”) is listed as “protective”.

With `CN/C(=N/CCSCc1nc[nH]c1C)NC#N` [cimetidine], the “urinary APAP-mercapturate following therapeutic APAP dosing” value in data set [6] is “decreased”.

`CN(C)C=O` [dimethylformamide]: in data set [5], the “effect of drug vehicles” value is recorded as “protective”.

Consider `C[S+](C)[O-]` [dimethylsulfoxide], for which the “effect of drug vehicles” value in data set [5] is recorded as “protective”.

Take `CCO` [ethanol]: the “effect of drug vehicles” value in data set [5] is recorded as “protective”.
